Most compounds without a hit are left out; they make up all but 2.8% or so of the library.
m5-HT2A agonist = mouse Htr2a agonists via beta-arrestin recruitment, primary screen, cell-based, luminescence; 5-hydroxytryptamine receptor 2A (Mus musculus), P35363; CHO-K1 mHTR2A beta-arrestin complementation; percent of 30 µM serotonin response; activation, % at 7.6 µM; actives 0.66% (n = 360,000);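 active means activation above a run cutoff, the mean activation of all tested compounds plus 3 SD, cut at about 14% in these data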;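 further: 0% = plate median of compound wells and 100% = 30 µM serotonin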
MC4R ag barr = MC4R agonists recruiting beta-arrestin, primary screen, cell-based, luminescence, agonist arm of biased-ligand search | U2OS MC4R beta-arrestin complementation; percent of melanotan II response, DMSO zero | actives 0.98% (n = 360,000) | Melanocortin receptor 4 (Homo sapiens), P32245 | activation, % at 8.9 µM;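 active means activation above a per-plate cutoff, the mean activation of sample wells on that plate plus 3 SD, cut at about 8% in these data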
Target sequence (P32245 whole entry, looked up): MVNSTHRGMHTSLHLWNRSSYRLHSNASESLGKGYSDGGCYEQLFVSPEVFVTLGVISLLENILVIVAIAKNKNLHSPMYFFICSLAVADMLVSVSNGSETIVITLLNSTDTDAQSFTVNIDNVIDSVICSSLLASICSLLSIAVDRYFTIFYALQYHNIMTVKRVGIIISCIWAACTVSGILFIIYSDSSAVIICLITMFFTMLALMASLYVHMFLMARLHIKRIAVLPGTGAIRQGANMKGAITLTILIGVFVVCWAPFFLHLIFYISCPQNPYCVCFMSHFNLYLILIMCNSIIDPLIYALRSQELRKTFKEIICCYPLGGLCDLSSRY
EBI2 antag = EBI2 receptor antagonists, beta-arrestin recruitment, primary screen, cell-based, luminescence, 7a,25-OHC stimulation, uHTS; G-protein coupled receptor 183 (Homo sapiens), P32249; 7a,25-OHC stimulated; inhibition, % at 5 µM; actives 0.81% (n = 360,000); AID 651636, 2012; in the data active means inhibition above about 38%;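 further: enzyme fragment complementation signal reports receptor beta-arrestin coupling in cells; 0% = agonist plus DMSO wells and 100% = wells without agonist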
MC4R antagonist = MC4R antagonists of cAMP signaling, primary screen, cell-based, TR-FRET, antagonist arm of biased-ligand search. AID 540295, 2011. inhibition, % at 6.5 µM. Melanocortin receptor 4 (Homo sapiens), P32245. actives 0.48% (n = 360,000). MC4R-expressing cells, MTII-stimulated cAMP, LANCE TR-FRET;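 active means inhibition above its plate's cutoff, the mean of tested wells on that plate plus 3 SD, cut at about 29% in these data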;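 further: 0% = Melanotan II alone and 100% = Melanotan II plus saturating MCL0020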
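Material: human MC4R-expressing U2OS cells. Probe or stimulus: Melanotan II challenge. Dosing: 6.5 µM single dose. Times: 30-min compound, 1-h challenge, 1-h detection, room temperature. Technique: TR-FRET with Eu-cAMP and labeled anti-cAMP, 671 nm. Replication: singlicate.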
MC4R barr ag = MC4R beta-arrestin agonists, retest, confirmation, cell-based, luminescence, U2OS. shares compounds with MC4R ag barr. U2OS MC4R beta-arrestin recruitment; scaled DMSO 0%, Melanotan II 100%. activation, % at 8.9 µM. actives 31% (n = 2,400). AID 602192, 2012;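 active means mean activation across replicates above the hit cutoff set in the earlier primary screen, cut at about 8% in these data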
MOR DOR agonist = agonists of MOR-DOR heterodimerization, counter-screen for MC4R biased agonist project, cell-based, luminescence; shares compounds with MC4R ag barr; U2OS PathHunter beta-arrestin, beta-gal luminescence; percent of deltorphin B response, DMSO zero; activation, % at 9.2 µM; actives 5.8% (n = 2,400); AID 602194, 2012;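 active means mean activation across replicates exceeds the hit threshold derived in the earlier primary screen, cut at about 18% in these data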;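 further: 100% = deltorphin B at 0.9 µM final and 0% = DMSO alone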
* hit, by the source's call; x = not tested or not shown; ! = not active in a repeat.

SMILES	m5-HT2A agonist	MC4R ag barr	EBI2 antag	MC4R antagonist	MC4R barr ag	MOR DOR agonist
CC1CCCCC1NC(=O)NC(=O)COC(=O)c1ccc(OC(F)F)cc1 (configuration not stated)	0.2	10.2*	1.8	-0.5	3.2	8.7
Cc1csc(NC(=O)C2=NN(c3ccccc3)C(=O)CC2)n1	-1.3	-1.5	-4.0	10.0	x	x
CCOc1ccc(Nc2nc(-c3cccnc3)cs2)cc1	-2.1	24.8*	16.3	12.3	1.1	4.9
Cc1cccc2c(N=Nc3ccccc3)c(O)[nH]c12	-0.4	15.2*	12.7	-3.1	0.9	1.8
CCC(C)(C)NC(=O)C(c1ccc(C)cc1)N(Cc1ccco1)C(=O)Cn1nnc2ccccc21 (configuration not stated)	3.9	9.9*	-36.0	-2.5	3.4	4.5
COc1cccc(-c2cnc3c(NC=O)cc(-c4cc(C)c(O)c(C)c4)cn23)c1	-11.3	8.1	24.1	2.1	x	x
Cc1ccc(Cl)cc1NC(=O)c1ccccc1OCC(=O)Nc1ccc(Cl)cc1	5.6	15.2*	35.0	23.1	8.2*	8.3
O=C(COc1ccccc1)Nc1nnc(COc2ccccc2)s1	-6.9	9.9*	2.6	2.4	-5.2	2.6
Cc1ccc(NC(=O)c2ccccc2OCC(=O)c2ccc(F)cc2)cc1	7.2	50.8*	-14.0	1.9	18.4*	8.3
O=C1OCC/C1=C\NCCCCCCCCN/C=C1\CCOC1=O	4.2	0.1	1.9	6.8	x	x
CCCNC(=O)C1(C)CCCN(Cc2ccccc2N(C)C)C1 (configuration not stated)	0.3	1.2	-7.2	9.8	x	x
O=C(CSc1ccccc1)Nc1nnc(COc2ccc(Cl)cc2)s1	4.8	18.0*	-7.6	-1.8	3.0	6.7
COc1ccc(-c2noc(-c3ccc4c(c3)OCO4)n2)cc1	-1.5	-1.2	-0.5	0.9	x	x
CCc1cnc(Nc2nc(C(N)Cc3ccc(Cl)cc3)cs2)nc1 (configuration not stated)	-0.3	0.4	-1.1	-5.9	x	x
COCCNC(=O)C1(C)CCCN(C(=O)c2ccccc2OC)C1 (configuration not stated)	-3.4	0.2	0.1	5.8	x	x
O=C(NC1CCCCC1)C(c1ccccc1)n1c(=O)c(-c2ccco2)nc2ccccc21 (configuration not stated)	0.4	x	16.6	x	x	x
Cc1ccc(S(=O)(=O)N2[C@@H](c3ccc(C(C)(C)C)cc3)C(C(=O)O)=CC[C@H]2c2ccc(C(C)C)cc2)cc1	9.8	19.8*	-5.2	9.3	15.3*	5.0
CC(C)Oc1ccc(C(=O)OCC(=O)NC(=O)NC2CCCC2)cc1	2.1	0.9	-8.2	-1.2	x	x
CCOc1ccc(NC(=O)/C=C/c2ccccc2)c([N+](=O)[O-])c1	3.8	12.9*	8.0	-9.2	2.5	9.0
C/C(N)=C(/C#N)C(=O)COc1ncnc2ccccc12	1.9	-2.2	-4.1	-2.6	x	x
O=C(COc1ccc(Br)cc1)OCC(=O)N1CCOCC1	-5.7	1.5	-2.4	1.0	x	x
CC1CCC(C(C)C)C(OC(=O)Cn2c(-c3ccc(Br)cc3)[n+](C)c3ccccc32)C1 (configuration not stated)	-4.8	11.8*	12.6	-1.7	13.3*!	7.1
COc1ccc2ccccc2c1/C=N\NC(=O)c1ccc(C)s1	-9.9	-3.0	15.0	3.8	x	x
O=C(Nc1ccc(F)cc1F)c1c(C(F)(F)F)ccnc1Oc1cccc(C(F)(F)F)c1	0.7	19.9*	7.8	-1.6	0.7	3.5
NC(c1ccccc1)c1csc(NC(=O)Nc2cccc(Cl)c2)n1 (configuration not stated)	-10.2	11.7*	-26.6	-7.2	13.1*	12.5
SMILES	m5-HT2A agonist	MC4R ag barr	EBI2 antag	MC4R antagonist	MC4R barr ag	MOR DOR agonist
COc1cccc(CNC(=O)COC(=O)c2cc([N+](=O)[O-])ccc2N2CCCC2)c1	-6.3	-0.4	9.4	0.1	x	x
CSc1ccccc1NC(=O)Cn1c(-c2cscn2)nc2ccccc21	-1.5	-0.8	-2.2	-5.3	x	x
COc1ccc(NC(=O)COC(=O)c2cc(C)oc2C)c([N+](=O)[O-])c1	3.4	22.9*	2.0	8.5	2.8	11.4
COc1ccc(NC(=O)c2cc(Br)ccc2Cl)c([N+](=O)[O-])c1	-1.4	11.4*	-3.9	-0.7	4.5	3.6
COc1ccc2c(C)nc(Nc3nc(-c4ccccc4)cc(=O)[nH]3)nc2c1	-0.4	26.2*	11.2	-17.4	8.4*	3.5
C(=C\c1ccc2nncn2c1)/c1ccccc1	5.8	-1.5	0.8	-4.6	x	x
COc1ccccc1Nc1nnc(SCC(=O)Nc2cc(C)on2)s1	7.3	29.7*	2.4	5.0	2.8	7.1
O=C(O)Cn1ccnc1[N+](=O)[O-]	0.3	1.5	2.5	0.2	x	x
Cc1ccc(S(=O)(=O)NN=C2CCc3ccccc32)cc1	-3.0	-0.9	-8.5	2.5	x	x
c1ccc(-c2nc(-c3cccs3)[nH]c2-c2ccccc2)cc1	-3.2	9.6*	-0.1	7.5	3.4	5.1
NNC(=O)c1ccc(OCC2CC(c3ccc(Cl)cc3)=NO2)cc1 (configuration not stated)	4.6	11.8*	15.8	9.9	0.0	5.3
COc1cccc(CNC(=O)CCC(=O)N2CCOCC2)c1	1.6	1.3	-7.0	-0.7	x	x
O=C(c1ccccc1F)N1CCN(c2ccc([N+](=O)[O-])c(N3CCOCC3)c2)CC1	0.2	-1.9	-0.6	-8.9	x	x
Cc1cc(Br)cn2c(Cc3ccccc3)c(-c3cccc(Br)c3)nc12	2.2	x	14.1	x	x	x
CCCCCCCCCS(=O)(=O)Nc1cc(C)ccn1	4.0	2.2	-2.2	4.8	x	x
CC(C)(c1ccccc1)c1ccc(OCC(O)CNC2CCN(Cc3ccccc3)CC2)cc1 (configuration not stated)	-2.4	25.4*	-5.9	6.7	5.0	19.0*
